Reference: ChEMBL document CHEMBL4351001, “2-Aminoimidazole-based antagonists of the 5-HT6 receptor - A new concept in aminergic GPCR ligand design” (Eur J Med Chem, 2019)
Active and inactive are the calls of the source. No cut-off for these calls is given here.

How the values were obtained:
in vitro [1] = settings: rat, microsomes
Rattus norvegicus = test: Reversal of scopolamine induced cognitive impairment impairment in Sprague-Dawley rat at 1 mg/kg, po pre treated for 2 hrs followed by scopolamine addition further treated for 30 mins and measured after 1 hr by novel object recognition test; assay type: functional, organism-based
Outline: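 Male Sprague–Dawley rats (~250 g); open-field habituation 5 min 24 h before test. Compounds p.o. 120 min and scopolamine 1.25 mg/kg i.p. 30 min before 3-min familiarization trial; 3-min recognition trial 1 h later. Exploration video-tracked; discrimination index computed; one-way ANOVA with Newman–Keuls; n = 9–10 per group; mean ± SEM.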

in vitro [2] = settings: rat, microsomes; remark: listed apart in the source
[3] = molecular target: 5-hydroxytryptamine receptor 2B (Homo sapiens) (UniProt P41595); test: Displacement of [3H] mesulergine from human recombinant 5HT2B receptor at 10^-6 M measured after 60 mins by scintillation counting method relative to control
[4] = molecular target: T1, Muscarinic acetylcholine receptor M5 (Homo sapiens) (UniProt P08912); test: Displacement of [3H]4-DAMP from human recombinant muscarinic M5 receptor at 10^-6 M measured after 60 mins by scintillation counter method relative to control
T1 sequence (whole entry): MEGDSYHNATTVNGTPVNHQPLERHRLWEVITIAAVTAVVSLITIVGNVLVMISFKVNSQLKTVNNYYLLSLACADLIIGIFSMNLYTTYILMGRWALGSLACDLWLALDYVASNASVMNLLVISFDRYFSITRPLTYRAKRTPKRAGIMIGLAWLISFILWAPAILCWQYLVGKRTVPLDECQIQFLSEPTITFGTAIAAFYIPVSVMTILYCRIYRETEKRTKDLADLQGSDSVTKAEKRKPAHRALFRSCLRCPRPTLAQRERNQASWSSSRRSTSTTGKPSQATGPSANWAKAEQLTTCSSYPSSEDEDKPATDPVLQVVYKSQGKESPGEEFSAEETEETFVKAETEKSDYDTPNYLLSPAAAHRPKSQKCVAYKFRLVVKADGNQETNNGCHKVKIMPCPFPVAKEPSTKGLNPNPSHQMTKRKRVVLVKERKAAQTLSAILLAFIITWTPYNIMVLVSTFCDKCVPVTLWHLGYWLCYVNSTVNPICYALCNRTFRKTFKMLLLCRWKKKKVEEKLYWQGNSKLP

[5] = molecular target: T2, 5-hydroxytryptamine receptor 2C (Homo sapiens) (UniProt P28335); test: Displacement of [3H]mesulergine from human recombinant 5HT2C serotonin receptor at 10^-6M incubated for 120 mins by scintillation counter method relative to control
T2 sequence (whole entry): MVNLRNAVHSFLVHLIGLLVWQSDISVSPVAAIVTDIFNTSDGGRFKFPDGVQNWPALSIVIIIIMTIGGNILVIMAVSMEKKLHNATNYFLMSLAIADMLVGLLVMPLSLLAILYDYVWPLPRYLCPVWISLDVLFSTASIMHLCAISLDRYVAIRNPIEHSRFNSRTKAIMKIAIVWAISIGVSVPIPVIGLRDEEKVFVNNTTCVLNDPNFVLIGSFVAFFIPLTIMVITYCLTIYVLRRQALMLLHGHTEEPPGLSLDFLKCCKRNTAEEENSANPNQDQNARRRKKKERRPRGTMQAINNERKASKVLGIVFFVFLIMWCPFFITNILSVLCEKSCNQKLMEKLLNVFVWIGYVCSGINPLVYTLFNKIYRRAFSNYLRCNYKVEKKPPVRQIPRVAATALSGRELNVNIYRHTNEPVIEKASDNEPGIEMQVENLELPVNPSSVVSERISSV

[6] = molecular target: 5-hydroxytryptamine receptor 2A (Homo sapiens, UniProt P28223); test: Displacement of [3H]ketanserin from human 5HT2A receptor expressed in CHOK1 cells incubated for 1 hr by liquid scintillation counter method; assay type: cell-based; settings: read-out: Ki
[7] = molecular target: T3, 5-hydroxytryptamine receptor 1A (Homo sapiens, UniProt P08908); test: Displacement of [3H]-8-OH-DPAT from human 5HT1A receptor expressed in HEK293 cells incubated for 1 hr by liquid scintillation counter method; assay type: cell-based; settings: read-out: Ki
T3 sequence (P08908 whole entry): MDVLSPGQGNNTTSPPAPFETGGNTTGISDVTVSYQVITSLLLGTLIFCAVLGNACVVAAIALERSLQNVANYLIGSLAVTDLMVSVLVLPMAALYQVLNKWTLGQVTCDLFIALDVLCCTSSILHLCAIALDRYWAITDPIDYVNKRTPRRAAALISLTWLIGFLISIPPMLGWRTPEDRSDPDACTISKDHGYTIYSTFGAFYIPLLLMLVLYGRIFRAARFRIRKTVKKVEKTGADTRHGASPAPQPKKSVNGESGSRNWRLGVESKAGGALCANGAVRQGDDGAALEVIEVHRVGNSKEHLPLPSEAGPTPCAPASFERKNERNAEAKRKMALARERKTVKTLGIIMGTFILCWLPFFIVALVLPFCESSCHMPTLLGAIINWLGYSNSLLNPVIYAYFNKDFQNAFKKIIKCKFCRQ
Outline: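 HEK293 cells stably expressing human 5-HT1AR; membranes in 50 mM Tris–HCl, 0.1 mM EDTA, 4 mM MgCl2, 10 μM pargyline, 0.1% ascorbate; incubated 1 h at room temperature, then filtered. Nonspecific binding defined with 10 μM 5-HT.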

[8] = molecular target: T4, Muscarinic acetylcholine receptor M1 (Homo sapiens) (UniProt P11229); test: Displacement of [3H] pirenzepine from human recombinant muscarinic M1 receptor at 10^-6 M measured after 60 mins by scintillation counter method relative to control
T4 sequence (whole entry): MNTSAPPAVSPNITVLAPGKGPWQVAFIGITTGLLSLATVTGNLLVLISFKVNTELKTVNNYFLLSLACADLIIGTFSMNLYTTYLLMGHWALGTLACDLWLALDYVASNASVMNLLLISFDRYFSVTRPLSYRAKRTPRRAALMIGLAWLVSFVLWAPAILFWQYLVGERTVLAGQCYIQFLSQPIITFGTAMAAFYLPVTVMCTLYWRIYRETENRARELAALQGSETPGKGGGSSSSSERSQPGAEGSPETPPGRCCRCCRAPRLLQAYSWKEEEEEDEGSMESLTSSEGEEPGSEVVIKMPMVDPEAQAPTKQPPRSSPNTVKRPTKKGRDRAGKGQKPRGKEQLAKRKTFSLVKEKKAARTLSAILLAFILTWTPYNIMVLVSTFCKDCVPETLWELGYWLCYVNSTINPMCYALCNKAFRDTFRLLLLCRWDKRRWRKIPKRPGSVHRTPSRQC

[9] = molecular target: T5, Alpha-1A adrenergic receptor (Rattus norvegicus) (UniProt P43140); test: Displacement of [3H] prazosin from rat alpha 1A adrenergic receptor at 10^-6 M measured after 60 mins by scintillation counter method relative to control
T5 sequence (whole entry): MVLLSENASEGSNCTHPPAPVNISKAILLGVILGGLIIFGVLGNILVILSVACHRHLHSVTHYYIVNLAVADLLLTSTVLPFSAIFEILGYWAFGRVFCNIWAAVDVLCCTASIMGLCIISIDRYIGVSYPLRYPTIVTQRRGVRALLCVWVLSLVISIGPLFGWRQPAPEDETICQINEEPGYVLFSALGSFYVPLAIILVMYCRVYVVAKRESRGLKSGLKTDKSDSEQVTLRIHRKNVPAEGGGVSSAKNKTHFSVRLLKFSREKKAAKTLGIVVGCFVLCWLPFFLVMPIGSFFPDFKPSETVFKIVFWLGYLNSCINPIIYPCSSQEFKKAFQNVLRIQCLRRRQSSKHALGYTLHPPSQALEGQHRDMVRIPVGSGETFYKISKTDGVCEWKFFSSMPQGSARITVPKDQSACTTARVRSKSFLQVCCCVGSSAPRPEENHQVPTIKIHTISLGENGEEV

hERG (KCNH2) = hERG (KCNH2) (Homo sapiens, UniProt Q12809); test: Displacement of [3H] dofetilide from human recombinant ERG at 10^-6 M measured after 60 mins by scintillation counting method relative to control; settings: probe [3H]dofetilide
[10] = Solubility of compound in water; assay type: physicochemical; settings: water; read-out: solubility

5-hydroxytryptamine receptor 2B (Homo sapiens), sequence (P41595 whole entry): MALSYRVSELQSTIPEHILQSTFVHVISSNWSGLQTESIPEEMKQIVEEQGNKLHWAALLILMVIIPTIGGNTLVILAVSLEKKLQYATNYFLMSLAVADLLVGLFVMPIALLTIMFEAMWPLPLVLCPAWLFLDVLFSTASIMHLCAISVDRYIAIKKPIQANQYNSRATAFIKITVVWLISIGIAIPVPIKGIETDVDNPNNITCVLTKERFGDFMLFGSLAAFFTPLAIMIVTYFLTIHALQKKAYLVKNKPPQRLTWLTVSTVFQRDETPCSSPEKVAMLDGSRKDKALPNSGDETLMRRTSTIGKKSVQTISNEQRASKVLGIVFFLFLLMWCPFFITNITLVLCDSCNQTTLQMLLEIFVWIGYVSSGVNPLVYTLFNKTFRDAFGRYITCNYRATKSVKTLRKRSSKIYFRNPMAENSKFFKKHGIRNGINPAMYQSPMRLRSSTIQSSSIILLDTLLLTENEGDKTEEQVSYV
5-hydroxytryptamine receptor 2A, sequence (P28223 whole entry): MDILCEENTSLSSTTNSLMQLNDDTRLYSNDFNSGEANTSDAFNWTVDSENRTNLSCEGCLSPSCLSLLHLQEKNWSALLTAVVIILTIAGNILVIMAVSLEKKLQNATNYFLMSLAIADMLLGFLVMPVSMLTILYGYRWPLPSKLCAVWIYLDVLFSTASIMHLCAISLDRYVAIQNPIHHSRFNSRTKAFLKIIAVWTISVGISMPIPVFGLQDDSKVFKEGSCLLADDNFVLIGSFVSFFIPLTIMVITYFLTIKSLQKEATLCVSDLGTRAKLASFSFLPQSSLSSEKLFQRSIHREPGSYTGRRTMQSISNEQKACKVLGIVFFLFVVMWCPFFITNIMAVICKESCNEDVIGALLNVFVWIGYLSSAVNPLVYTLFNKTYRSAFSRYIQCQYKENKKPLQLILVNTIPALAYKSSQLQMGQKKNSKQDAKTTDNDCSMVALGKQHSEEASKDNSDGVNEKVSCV
hERG (KCNH2), sequence (Q12809 whole entry): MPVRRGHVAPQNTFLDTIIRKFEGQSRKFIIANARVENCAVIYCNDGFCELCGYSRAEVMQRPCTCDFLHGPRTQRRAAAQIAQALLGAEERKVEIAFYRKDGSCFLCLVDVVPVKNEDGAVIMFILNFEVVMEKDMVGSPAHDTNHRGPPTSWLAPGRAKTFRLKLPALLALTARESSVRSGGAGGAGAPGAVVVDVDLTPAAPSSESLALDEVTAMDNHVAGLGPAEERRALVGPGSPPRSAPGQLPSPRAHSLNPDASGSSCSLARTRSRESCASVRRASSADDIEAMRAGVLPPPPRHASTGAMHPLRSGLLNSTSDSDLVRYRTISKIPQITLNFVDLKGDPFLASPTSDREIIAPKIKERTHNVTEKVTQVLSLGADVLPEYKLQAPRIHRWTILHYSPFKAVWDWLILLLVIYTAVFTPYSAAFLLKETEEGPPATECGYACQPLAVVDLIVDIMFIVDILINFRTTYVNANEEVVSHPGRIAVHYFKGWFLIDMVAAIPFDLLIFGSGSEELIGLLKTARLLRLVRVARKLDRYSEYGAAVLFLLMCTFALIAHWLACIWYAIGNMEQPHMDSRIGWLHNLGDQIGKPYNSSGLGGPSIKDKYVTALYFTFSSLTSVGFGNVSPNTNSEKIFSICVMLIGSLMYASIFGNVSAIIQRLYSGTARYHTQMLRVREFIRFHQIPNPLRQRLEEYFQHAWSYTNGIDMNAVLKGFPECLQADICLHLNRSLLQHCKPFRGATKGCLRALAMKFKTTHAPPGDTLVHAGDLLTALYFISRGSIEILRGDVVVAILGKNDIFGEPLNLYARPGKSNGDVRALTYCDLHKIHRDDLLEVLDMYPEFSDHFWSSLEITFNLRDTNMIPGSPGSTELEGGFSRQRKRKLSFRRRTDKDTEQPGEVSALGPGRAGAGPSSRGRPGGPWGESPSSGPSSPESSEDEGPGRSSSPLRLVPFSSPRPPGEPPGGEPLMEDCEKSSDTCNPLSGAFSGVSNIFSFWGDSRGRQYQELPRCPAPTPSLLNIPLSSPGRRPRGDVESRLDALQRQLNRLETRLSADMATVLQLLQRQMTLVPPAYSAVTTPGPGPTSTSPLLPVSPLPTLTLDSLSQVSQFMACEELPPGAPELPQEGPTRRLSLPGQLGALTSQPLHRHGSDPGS

Row | half-life (in vitro [1]) | microsomal CLint (in vitro [2]) | inhibition [3] | inhibition [4] | inhibition [5] | Ki [6] | Ki [7] | inhibition [8] | inhibition [9] | SMILES | Activity (Rattus norvegicus) | inhibition at 1 h, 1 µM (hERG (KCNH2)) | solubility [10]
1 | 1.32 h | 17.6 µL/min/mg | – | – | – | – | – | – | – | COc1cc2c(cc1OC)C(=O)C(CC1CCN(Cc3ccccc3)CC1)C2 (centres undefined) [DONEPEZIL] | Active | – | –
2 | – | – | 1.7% | 5.6% | 82% | 0.794 µM | > 10 µM | 6.7% | 33.1% | COc1ccc2c(c1)c(-c1cnc(N)[nH]1)cn2S(=O)(=O)c1ccccc1 | – | – | –
3 | – | – | 4.5% | 7.6% | 71.6% | 0.1 µM | > 10 µM | 3.8% | 12.2% | Cc1nc(N)[nH]c1-c1cn(S(=O)(=O)c2ccccc2)c2ccccc12 | – | – | –
4 | – | – | – | – | – | – | – | – | – | CC(=O)Nc1nc(C)c(-c2cn(S(=O)(=O)c3ccccc3)c3ccccc23)[nH]1.Cl | – | 2.4% | 100 to 10000 µg/mL
